# D1 allo mod = allosteric modulators of human D1 dopamine receptor | P21728 | HEK293 D1, CRE-luciferase, dopamine EC30 potentiation; actives deviate in either direction | B-score at 10 µM | actives 5.9% (n = 58,000) | AID 641;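 active = luminescence count or its row- and column-corrected plate score outside the 99.7% band of the plate's sample wells, on either side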
# Target sequence (P21728 whole entry, looked up): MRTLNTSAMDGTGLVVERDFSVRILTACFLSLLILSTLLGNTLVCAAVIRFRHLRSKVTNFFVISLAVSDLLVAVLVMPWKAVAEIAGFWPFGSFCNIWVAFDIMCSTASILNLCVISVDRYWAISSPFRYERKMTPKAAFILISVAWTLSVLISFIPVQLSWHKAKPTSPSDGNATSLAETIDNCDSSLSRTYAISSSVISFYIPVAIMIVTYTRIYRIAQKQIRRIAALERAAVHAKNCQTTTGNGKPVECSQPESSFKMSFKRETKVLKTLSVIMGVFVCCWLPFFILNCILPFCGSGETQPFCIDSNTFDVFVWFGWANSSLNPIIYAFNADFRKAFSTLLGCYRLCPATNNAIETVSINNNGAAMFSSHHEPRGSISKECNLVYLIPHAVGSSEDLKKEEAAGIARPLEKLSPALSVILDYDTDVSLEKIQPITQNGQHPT
# Htt clearance = mutant huntingtin protein clearance. AID 853. actives 0.42% (n = 47,000). inhibition, % at 1.5 µM. HeLa Exon1htt(103Q)mCFP, aggregate imaging; zero = plate's median compound well;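 active = inhibition of aggregate fluorescence above about 70%, also judged a hit by eye on the cell image, limit read from the data, passing the limit was not always enough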;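 also: cells exposed to compound for three days before fixation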
# AP complement = orthogonal test for alternative complement pathway inhibitors; Human serum alternative complement pathway, LPS-coated ELISA, C3 deposition; tested in compound mixtures; inhibition, % at 5 µM; actives 0.08% (n = 62,000); AID 1235;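 active = inhibition above 30% in each of the two pooled mixtures holding the compound, so the lower value exceeds 30%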;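 also: 0% = serum in Mg-EGTA without compound and 100% = EDTA serum blank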
#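 Test system – human serum alternative complement pathway, C3 deposition on LPS-coated wells · Buffer or medium – diluted human serum in Mg2+-EGTA GVB++ · Compound dosing – 5 µM each compound, pools of ten, 50 µM per pool · Schedule – 1 h serum-compound exposure at 37 °C · Measured by – Anti-C3 ELISA, OD 450 nm · Read-out basis – percent inhibition of C3 deposition onto LPS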
# M1 ag = M1 muscarinic receptor agonism. CHO-M1 cells, Fluo-4 calcium fluorescence, agonist mode; active compounds read high. actives 3% (n = 64,000). B-score at 10 µM;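 active = fluorescence rise, raw or as B-score row- and column-corrected plate score, outside the 99.7% band of its plate's samples, either direction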
# M1 antagonist = antagonists of rat M1 muscarinic receptor; actives 3.4% (n = 64,000); B-score at 10 µM; CHO-M1 cells, Fluo-4 calcium, ACh EC80 antagonist mode; active compounds read low;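 active = calcium fluorescence response, raw or row-and-column corrected B-score, differing from the plate sample mean either way at a set confidence level, mostly lower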
# D1 mod confirm = D1 receptor (human) allosteric modulation, confirmed. shares compounds with D1 allo mod. actives 88% (n = 2,200). luminescence at 10 µM. AID 642. HEK293 D1 CRE-luciferase, dopamine EC30 potentiation; active compounds read high;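 active = luminescence in either of two replicates above the same-plate mean plus 3 SD of the low-dose dopamine control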
# D1 no dopamine = secondary test of D1 modulators: activity without dopamine; actives 0.8% (n = 1,900); HEK293 D1 CRE-luciferase, luminescence, no dopamine; active compounds read high; AID 646; shares compounds with D1 allo mod; luminescence at 10 µM; in the data active = luminescence above about 3900
# Isoprot counter = isoproterenol response counter-screen activity for D1 modulators; HEK293 D1 CRE-luciferase, isoproterenol EC30 counter-screen; shares compounds with D1 allo mod; calls only at 10 µM; actives 63% (n = 2,200);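 active = luminescence in either replicate above plate mean of wells with a partly effective reference agonist dose plus 3 SD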;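 also: isoproterenol raises cAMP through native beta-adrenoceptor Gs so signal bypasses D1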
# The depositor's hits bear a star; i = inactive; · = no result given; + = active, no number. Most compounds without a hit are left out; they make up all but 9% or so of the library.
SMILES,D1 allo mod,Htt clearance,AP complement,M1 ag,M1 antagonist,D1 mod confirm,D1 no dopamine,Isoprot counter
CCC1CCc2c(sc3nc(SCC(=O)NCc4ccco4)n(-c4ccccc4)c(=O)c23)C1 (centres undefined),·,32,·,·,·,·,·,·
CCn1c(=O)c(=O)[nH]c2cc(C(=O)N3CCN(c4ccccc4F)CC3)ccc21,-0.013,·,16,0.025,0.12,·,·,·
Brc1c(OCCOCCn2cncn2)ccc2ccccc12,1.4,·,1,0.19,0.48,·,·,·
COc1ccc(C(=O)COC(=O)CSCc2c(C)noc2C)cc1OC,7.6*,17,18,-1.6,-0.26,17860*,1868,+
O=C(NC1CCCC1)c1cccnc1N1CCCCCC1,-0.017,9,-2,0.37,0.47,·,·,·
COc1ccccc1CNC(=O)c1ccc(NS(=O)(=O)c2c(C)noc2C)cc1,4.2*,·,11,-0.22,-0.25,6660*,1648,i
c1csc(-c2nn3c(C4COc5ccccc5O4)nnc3s2)c1 (centres undefined),8.6*,61,20,-0.64,-0.15,18120*,1676,+
O=C(c1nc2nc(-c3ccccc3)cc(C(F)(F)F)n2n1)N1CCOCC1,·,-22,12,1.7,0.84,·,·,·
COc1ccc(Cn2c3nc4ccccc4nc3c3c(=O)n(Cc4ccco4)c(C)nc32)cc1,2.9,·,6,-0.78,0.53,·,·,·
CC(C)(C)c1ccc(C2(C)NC(=O)N(CC(=O)Nc3ccc4c(c3)OCO4)C2=O)cc1 (centres undefined),·,-23,·,·,·,·,·,·
CSc1nnc2c3ccccc3n(Cc3ccccc3)c2n1,10*,40,9,0.76,-0.29,15672*,1436,+
COc1ccc(-c2cc3nc4n(c(=O)c3s2)CCOC4)cc1,·,·,·,-0.76,-0.36,·,·,·
CC1(c2ccc(Cl)cc2Cl)OCC(Cn2ccnc2)O1 (centres undefined),-0.01,·,-4,-0.83,-0.28,·,·,·
CCc1ccc(CNCCSc2nnnn2C)cc1,·,-10,·,·,·,·,·,·
COc1cc2c(cc1OC)-c1cc(Nc3ccc4c(c3)OCCO4)nc(=O)n1CC2,24*,50,9,-0.0016,-2.6,13360*,1788,+
Cc1nc(SCCO)c2oc3ccccc3c2n1,7.3*,14,3,0.41,0.47,10060*,·,+
O=C(COC(=O)c1ccccc1F)c1ccc(-n2nncc2-c2ccco2)cc1,·,·,-5,0.084,-0.22,·,·,·
CCC(NC(C)C)C(O)c1ccc(O)c2[nH]c(=O)ccc12 (centres undefined),14*,·,14,0.24,0.81,8644*,3980*,+
COc1ccc(/C(O)=C2/C(=O)C(=O)N(CCCN(C)C)C2c2ccc(C)o2)cc1Cl (centres undefined),-0.083,-2,·,0.12,-0.11,·,·,·
NC(=O)c1ccccc1NC(=O)CCCN1C(=O)CCC1=O,-0.013,-52,2,-0.32,0.28,·,·,·
C=CCSc1nc2c(c(=O)[nH]c(=O)n2C)n1C/C=C(/C)Cl,19*,·,-1,-0.6,-0.57,20956*,·,+
Cn1c(CN2CCCCC2)nc2cc(NS(=O)(=O)c3ccc(Cl)cc3)ccc21,0.52,-35,-19,-1.6,-0.86,·,·,·
NC(=O)c1cc(-c2ccccc2)nc(Oc2ccccc2)n1,8.9*,·,-9,-0.46,-0.5,10904*,·,+
COCc1nnc(NC(=O)c2sc3ccccc3c2Cl)s1,-1.5,-44,-4,-0.46,0.53,·,·,·
Cc1cccc2sc(NC(=O)C3c4ccccc4Oc4ccccc43)nc12,·,3,·,·,·,·,·,·
SMILES,D1 allo mod,Htt clearance,AP complement,M1 ag,M1 antagonist,D1 mod confirm,D1 no dopamine,Isoprot counter
COc1cccc(Cn2c(-c3cccs3)noc2=O)c1,3.9*,·,7,-0.46,-0.056,8904*,·,+
Cc1cc2cc(CN(CCN3CCOCC3)C(=O)Nc3ccccc3F)c(=O)[nH]c2cc1C,2.7*,·,12,1.2,0.59,5960*,1568,i
COC(=O)C1C(=O)NC(SC)=C(C#N)C1c1ccccc1F (centres undefined),·,54,8,0.12,0.004,·,·,·
C/C(N)=C(/C#N)C(=O)CSc1nnc(SCc2ccc(Cl)cc2)s1,6.7*,·,13,-0.76,0.0096,6760*,1560,i
CCOc1cc(-c2c(C)c(CC)nc(N)c2C#N)ccc1O,1.9*,·,19,-0.054,0.61,10600*,1960,+
CN1Cc2cc(C(=O)c3cc(Cl)cc(CSc4ncccn4)c3O)cnc2NC1=O,4.5*,·,18,-0.95,-0.75,8560*,·,+
O=C(NC1CCCC1)c1noc2c1CCCCC2,·,-8,·,·,·,·,·,·
O=C(O)CCCC(=O)Nc1ccccc1Br,7.2*,32,3,0.25,1.3,4184,·,i
Cc1ccc(Nc2nc(N)nc(CC#N)n2)cc1,6.6*,8,7,-0.15,-2,14616*,·,+
Cc1[nH]nc2c1C(c1ccc3c(c1)OCO3)C(C#N)=C(N)O2 (centres undefined),·,·,-8,·,·,·,·,·
Cc1ccc(C)n1-c1ccc(N2CCOCC2)c(Br)c1,·,-13,·,·,·,·,·,·
CCOc1ccc(-c2noc(-c3ccncc3)n2)cc1OCC,11*,·,17,-1.3,-0.56,·,1596,+
COc1ccc(OC)c(C(=O)c2ccc(C(=O)N3CCCCC3)cc2)c1,0.2,-37,-1,0.4,-1.1,·,·,·
COc1ccc(C2CC(=O)c3cnc(NC(=O)c4ccccc4OC)nc3C2)c(OC)c1 (centres undefined),6.5*,·,6,2.9,1.3,15748*,1700,+
CC(C(=O)Nc1ccccc1-c1ccccc1)N1CCN(C(=O)c2ccco2)CC1 (centres undefined),0.48,·,-5,-0.33,0.085,·,·,·
COc1ccc(Cc2noc(-c3ccc(OC)c(OC)c3)n2)cc1OC,12*,·,1,-0.8,-0.095,10328*,1376,+
N#Cc1nc(COc2ccccc2)oc1NCCN1CCOCC1,-1.1,-32,14,0.65,0.086,·,·,·
C=CCn1c(N2CCCCCC2)nc2c1c(=O)[nH]c(=O)n2C,6.4*,-4,·,-0.14,-0.53,12744*,1604,+
CC(=O)c1cc(C#N)c(SCc2ccncc2)nc1C,5.6*,·,·,-1.9,-0.49,8540*,1916,i
CC(C)C1Cc2c(C#N)c(N)sc(=S)c2CO1 (centres undefined),10*,6,-5,0.055,-0.56,21832*,1584,+
CCc1nc(N2CCCCC2)c2oc3ccccc3c2n1,6.3*,·,-1,1.3,-0.15,6440*,1852,i

# Bioassay records: PubChem BioAssay, several laboratories
